# Jurkat viability: cytotoxicity toward Jurkat cells; inhibition, % at 4 µM; 56,000 tested, 1.2% active; Jurkat E6.1 viability, ATP luminescence, 48 h; AID 463;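 active means inhibition above the mean inhibition of all tested compounds plus 3 SD, cut at about 28% in these data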
# Lung fibro prol: blocks proliferation of human lung fibroblasts. LL 47 human lung fibroblast viability, ATP luminescence; stronger effect = lower value. viability, % at 10 µM. 85,000 tested, 1.1% active. AID 719;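 active means viability at or below 50% in the single dose screen; inactive means viability above 50%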;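 further: compound exposure lasted 72 h before the ATP readout; 100% = median luminescence of untreated cell-only wells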
#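 Test system: LL 47 human lung fibroblasts / Quantity: 1,150 cells in each well / Medium: IMEM growth medium with 15% fetal bovine serum / Incubation: 72 h compound exposure at 37 °C after overnight plating / Detection: CellTiter-Glo luminescence measuring cellular ATP / Read-out: % viability versus median cells-only luminescence / Benchmarks: cell-only wells, no compound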
# H69AR growth 86K: blocks growth of human H69AR lung tumor cells | viability, % at 10 µM | H69AR lung tumor viability, ATP luminescence, 72 h; stronger effect = lower value | 85,000 tested, 6% active;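 active means viability at or below 40%; inactive means viability above 40%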;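 further: multidrug resistant small cell line overexpressing MRP-1 efflux transporter; 100% = mean luminescence of untreated control wells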
# HUVEC prolif 384: human endothelial cell proliferation inhibition; HUVEC proliferation, CellTiter-Glo luminescence, 72 h; stronger effect = lower value; viability, % at 10 µM (by protocol); 86,000 tested, 1.1% active; AID 648;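 active means viability at or below 30%; inactive means viability above 30%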;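 further: 100% = median luminescence of DMSO-only cell control wells on each plate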
# * marks the source's active call; other numbers are inactive results; / = no result shown. Most compounds without a hit are left out; they make up all but 6.6% or so of the library.
SMILES,Jurkat viability,Lung fibro prol,H69AR growth 86K,HUVEC prolif 384
Cc1cc(NCCC(C)C)n2nc(C)c(-c3ccccc3)c2n1,/,82,13*,70
CCOc1ccc(CN2CCNC(=O)C2CC(=O)OC)cc1 (centres undefined),3,106,100,104
COn1c(SCc2ccc(C)cc2C)nc2ccccc2c1=O,/,93,31*,89
CC(C)c1nc2ccc(NC(=O)C34CC5CC(CC(C5)C3)C4)cc2[nH]1,/,104,60,61
O=C(CCc1nc(-c2ccccc2F)no1)Nc1ccc(Oc2ccccc2)cc1,19,60,29*,32
CC(C)(C)c1cc(C(c2cccnc2)N2CCN(CCO)CC2)cc(C(C)(C)C)c1O (centres undefined),-2,2.8*,2.2*,2.2*
O=C(c1nn2c(C(F)(F)F)cc(-c3ccco3)nc2c1Br)N1CCCc2ccccc21,-2,46*,39*,65
CC1CC(C)CN(CC(=O)N2CCCc3c2c(=O)oc2ccc(OCc4ccccc4)cc32)C1 (centres undefined),/,95,90,80
CCOc1cc(N2CCOCC2)c(OCC)cc1NC(=O)COc1ncnc2ccccc12,/,100,52,87
CC(C)=CC1C=C(C)C(C)C2C(=O)NNC(=O)C12 (centres undefined),/,107,98,107
O=C(Nc1ccc(Cl)cc1)N(Cc1cccnc1)Cc1ccco1,2,/,/,/
COc1cc(C(=O)Nc2nc3ccccc3[nH]2)cc(OC)c1OC,8,108,46,96
O=C1CC(c2cccs2)c2cc3c(cc2N1)OCCO3 (centres undefined),4,94,18*,95
CCOC(=O)c1c(C)n(C)c2cc(Br)c(C(=O)OC)cc12,-3,91,91,80
CC(=O)[C@H]1CC[C@H]2[C@@H]3CCC4=CC(=O)CC[C@]4(C)[C@H]3CC[C@]12C,/,90,29*,32
N#Cc1ccccc1Cn1c(=O)n(CCCC(=O)NCc2ccc3c(c2)OCO3)c(=O)c2ccccc21,0,69,40*,59
O=C(CCCCn1c(=O)c2ccccc2n(Cc2ccc(Cl)cc2)c1=O)NCc1ccco1,32,54,16*,52
COC(=O)c1c(C)n(-c2ccc(OC)cc2)c2ccc(O)cc12,3,79,18*,18*
CC(C(=O)NCc1ccco1)n1cc(C(=O)c2ccco2)c2ccccc21 (centres undefined),/,94,81,91
Cc1cccc(Cn2c(=O)n(CCCC(=O)NCc3ccco3)c(=O)c3ccccc32)c1,71*,81,/,54
CN(C)C(=O)c1ccc(NC(=O)c2cccnc2)cc1,/,93,39*,104
COc1ccc(N(C(=O)c2ccc(Cl)cc2)C2=CC3CCC(C2)N3C)cc1 (centres undefined),/,96,99,88
Cc1ccsc1-c1nc(CSCC(=O)NCc2ccc3c(c2)OCO3)c(C)o1,-9,106,78,97
COc1ccc(-c2cc3nc(C)cc(NCCO)n3n2)cc1,-2,100,101,100
O=C(CN1CCCCC1)Nc1ccc(S(=O)(=O)N2CCCCCC2)cc1,9,90,101,100
SMILES,Jurkat viability,Lung fibro prol,H69AR growth 86K,HUVEC prolif 384
O=C(CN1CCC(NC(=O)c2ccc(F)cc2)CC1)NCc1ccccc1F,1,93,88,108
N#Cc1ccccc1Cn1c(=O)n(CCC(=O)NCc2ccco2)c(=O)c2ccccc21,4,93,69,87
N#Cc1c(NC(=O)CSc2nc(N)cc(=O)[nH]2)sc2c1CCCCCC2,56*,88,79,95
Cn1c(C(=O)N2CCN(c3ccccn3)CC2)cc2c(=O)n(C)c3ccccc3c21,-6,91,74,93
COc1ccc(C2(CNC(=O)CCC(=O)O)CCCC2)cc1,-2,99,87,98
CS(=O)(=O)N(Cc1ccco1)CC(O)Cn1cc(C=O)c2ccccc21 (centres undefined),/,91,79,94
O=C(Nc1ccc2nc(-c3cccnc3)[nH]c2c1)C1CCCCC1,/,103,25*,75
CCOc1ccc(N2CCn3c2nc2c3c(=O)n(CCc3ccccc3)c(=O)n2C)cc1,2,108,15*,100
CC(=O)c1cccc(NC(=O)NC(C)c2ccncc2)c1 (centres undefined),-7,95,90,93
N=c1n(Cc2ccccc2)c2ccccc2n1CC(O)COc1ccccc1 (centres undefined),5,57,15*,98
O=C(Cn1ncc(Cl)c(Cl)c1=O)c1ccc(Cl)cc1,/,2.6*,1.4*,2.6*
CC(C)(C)NC(=O)c1ccc2c(c1)N(CC(=O)N1CCN(c3ccc(F)cc3)CC1)C(=O)C(C)(C)O2,1,95,60,87
CCOc1ccc(OCC)c(NC(=O)CN2CCN(c3cccc(C)c3)C(C)C2)c1 (centres undefined),/,76,19*,63
CN(C)c1ccc(/C=C/C(O)=C2/C(=O)N(C)C3(C)CC2c2ccccc2O3)cc1 (centres undefined),12,96,21*,91
O=C(CN1C(=O)NC2(CCCc3ccccc32)C1=O)N1CCc2ccccc2C1 (centres undefined),4,92,86,84
CN(Cc1ccc(O)cc1)C1CCCCC1,-7,/,30*,101
Cn1c(CNc2cccc(Cl)c2)nnc1SCC(=O)OC1CCCCC1,3,82,106,19*
c1ccc(-c2oc3ncnc(NCCCn4ccnc4)c3c2-c2ccccc2)cc1,9,80,29*,38
O=C(Nc1ccc2c(c1)OCCO2)NC1(C(F)(F)F)Oc2ccccc2O1,25,93,40,75
N#Cc1ccc(Sc2nc3ccccc3[nH]2)cc1C#N,/,97,68,91
CC1=CC(C)(C)Nc2ccc(OC(=O)CN3C(=O)CCC3=O)cc21,-3,/,/,/
CC(C)Cn1cnc2c(c(-c3ccccc3)c(-c3ccccc3)n2Cc2ccco2)c1=N,/,3.1*,1.1*,2.5*
CCOC(=O)C(CC)(CC)/C(C)=N/NC(=O)CC#N,/,100,91,82
Cc1[nH]c2ccc(F)cc2c(=O)c1SC(F)(F)C(F)C(F)(F)F (centres undefined),/,89,77,89
CCCn1nnc(NC(=O)c2cc(Br)cc(Br)c2OC)n1,/,102,107,106
CCn1cc(C(=O)NCCc2ccccc2)c(=O)c2cc(F)c(N3CCN(C)CC3)cc21,/,79,42,17*
Cc1c(C(=O)Nc2cccc(Cl)c2)oc2ccc(S(=O)(=O)N3CCC4(CC3)OCCO4)cc12,/,81,13*,49
CCN(CC)S(=O)(=O)c1ccc2c(c1)nc(CCC(=O)Nc1cccc(C(F)(F)F)c1)n2CC,/,91,14*,70
C=CCn1c(SCC(=O)c2c(N)n(CCC)c(=O)n(C)c2=O)nc2sc(CC)cc2c1=O,/,46*,7.7*,83
Cc1noc(C)c1CSc1cc(C)c2ccccc2n1,6,90,22*,97

# Screening data deposited in PubChem by several laboratories.
